Values joined by “and” are separate entries in the source; they are usually repeats but may differ in a detail not shown here. Equal values may be shown once.
Assays:
[1] = tested on: HEK293 cells; assay: HEK293 EC50 analysis; assay type: cell-based, human; settings: 48 hours of treatment
[2] = tested on: human PBMCs; assay: Human peripheral blood mononuclear cell analysis; assay type: cell-based
[3] = tested on: MV4–11 cells; assay: Western blot analysis of MV4–11 cells; assay type: cell-based, human; settings: for AcHH3 and AcHH4 at varied doses: 6 hours
How it was run: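 Cells were seeded at 500k cells/mL in 6-well plates and pre-incubated 24 h. They were then exposed to test compound at 100 nM for 24 h, or at varied doses for 6 h. Pellets were lysed in RIPA (Tris, NaCl, EDTA, SDS, deoxycholate, Triton X-100), sonicated, spun 15 min at 4°C, then heated in β-mercaptoethanol/LDS at 90°C. Primary antibody ran overnight at 4°C. Bands were normalized to actin, n ≥ 2.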

[4] = ESI-LCMS glucuronidation assay; assay type: in vitro ADME, human; settings: 12 hours at 37°C; for glucuronidation in human liver microsomes with UDP Glucuronic acid: alamethicin, ESI-LCMS
How it was run: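 Pooled mixed-gender human liver microsomes at 250 µg/mL in 100 mM Tris HCl, pH 7.5. Alamethicin 1 µg/mL and MgCl2 5 mM (final), rocked 15 min at 4°C for pore formation. Test compound (5 mM stock) added with UDPGA (50 mM stock) or water, rocked 12 h at 37°C. Quenched with water/acetonitrile/formic acid 47:50:3, centrifuged 15000g. Supernatant analysed by reversed-phase ESI-LCMS TIC.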

[5] = tested on: HeLa cells; assay: HeLa EC50 analysis; assay type: cell-based, human; settings: 48 hours of treatment
[6] = molecular target: recombinant HDAC1 (Homo sapiens, UniProt Q13547); assay: Recombinant HDAC Vmax study; assay type: biochemical
[7] = tested on: HEK293 lysate; assay: HEK293 lysate inhibition assay; assay type: biochemical, human; settings: read-out: IC50 HEK293, mean of at least three experiments ± SEM
[8] = tested on: MV4–11 cells; assay: MV4–11 EC50 analysis; assay type: cell-based, human
[9] = tested on: RPMI-8226 cells; assay: Cell viability, CellTiter-Blue; assay type: cell-based, human; settings: even at mM concentrations
[10] = molecular target: recombinant HDAC3 (Homo sapiens, UniProt O15379); assay: Recombinant HDAC Vmax study; assay type: biochemical
Chain of recombinant HDAC3 (O15379 whole entry): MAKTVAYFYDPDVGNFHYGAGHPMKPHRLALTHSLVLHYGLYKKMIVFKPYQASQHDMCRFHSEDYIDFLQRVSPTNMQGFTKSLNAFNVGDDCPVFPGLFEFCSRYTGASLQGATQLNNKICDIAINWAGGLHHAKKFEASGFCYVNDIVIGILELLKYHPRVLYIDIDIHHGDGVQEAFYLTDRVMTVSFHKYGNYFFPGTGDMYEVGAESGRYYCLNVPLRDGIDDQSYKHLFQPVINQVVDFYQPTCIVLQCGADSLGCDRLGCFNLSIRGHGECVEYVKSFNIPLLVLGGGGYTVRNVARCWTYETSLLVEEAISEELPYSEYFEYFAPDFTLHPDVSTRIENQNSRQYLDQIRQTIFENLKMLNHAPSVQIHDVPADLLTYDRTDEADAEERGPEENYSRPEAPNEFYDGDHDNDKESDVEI
Chain of recombinant HDAC3 (Q9Y618 395-489 partner limits assumed): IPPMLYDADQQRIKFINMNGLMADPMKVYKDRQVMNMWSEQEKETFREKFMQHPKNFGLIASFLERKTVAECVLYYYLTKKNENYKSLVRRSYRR

Chain of recombinant HDAC1 (Q13547 whole entry): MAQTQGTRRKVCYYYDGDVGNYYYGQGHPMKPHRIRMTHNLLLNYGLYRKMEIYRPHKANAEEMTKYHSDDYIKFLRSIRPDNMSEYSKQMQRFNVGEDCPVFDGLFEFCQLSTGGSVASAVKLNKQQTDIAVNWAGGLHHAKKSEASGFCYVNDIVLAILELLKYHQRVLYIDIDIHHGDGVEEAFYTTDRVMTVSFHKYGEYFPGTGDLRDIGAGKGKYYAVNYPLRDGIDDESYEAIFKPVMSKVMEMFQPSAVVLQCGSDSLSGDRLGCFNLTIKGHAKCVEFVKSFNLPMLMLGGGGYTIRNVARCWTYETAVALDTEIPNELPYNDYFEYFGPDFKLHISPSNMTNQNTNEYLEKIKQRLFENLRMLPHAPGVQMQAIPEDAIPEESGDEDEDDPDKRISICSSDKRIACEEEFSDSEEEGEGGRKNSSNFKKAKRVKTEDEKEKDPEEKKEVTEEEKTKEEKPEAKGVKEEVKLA

SMILES: CCCNNC(=O)c1ccc(CNC(=O)c2ccccc2)cc1 [2d, N-(4-(2-propylhydrazine-1-carbonyl)benzyl)benzamide]
- killing of HEK293 cells [1]: Neither 11, 2d, nor 3b display effective killing of this solid tumor cell line
- toxicity toward PBMCs compared to panobinostat ([2]; 24 hours treatment): superior toxicity (less PBMC killing) than panobinostat
- less toxicity toward PBMCs than 3b ([2]; vs 3b, until the high micromolar range): 10 fold and ~ 10 fold
- upregulation of Acetylated Histones H3 and H4 (AcHH3/AcHH4) ([3]; 100 nM, 24 hours): higher upregulation of Acetylated Histones H3 and H4 (AcHH3/AcHH4) than vorinostat and entinostat
- AcHH3 and AcHH4 at varied doses [3]: dose-dependent increase in AcHH3 and AcHH4
- metabolites in human liver microsomes ([4]; with and without UDPGA, no NADPH added): Neither vessel contained any detectable metabolites other than parent compound
- killing of HeLa cells [5]: Neither 1l, 2d, nor 3b display effective killing of this solid tumor cell line
- mode of inhibition, HDAC1 (Lineweaver-Burke plot) [6]: mixed inhibition

SMILES: CCCCCCNNC(=O)c1ccc(CNC(=O)c2ccccc2)cc1 [2j, N-(4-(2-hexylhydrazine-1-carbonyl)benzyl)benzamide]
- IC50 [7]: 0.55 ± 0.134 µM

SMILES: CCCCCCCCNNC(=O)c1ccc(CNC(=O)c2ccccc2)cc1 [2i, N-(4-(2-octylhydrazine-1-carbonyl)benzyl)benzamide]
- IC50 [7]: > 10 µM

SMILES: CCCNNC(=O)c1ccc(CNC(=O)/C=C/c2ccccc2)cc1 [3b, N-(4-(2-propylhydrazine-1-carbonyl)benzyl)cinnamamide]
- decrease in EC50 in MV4–11 cells compared to 2d ([8]; vs 2d): ~2.5 fold
- kill curve against RPMI-8226 [9]: incomplete kill curves
- killing of HEK293 cells [1]: Neither 11, 2d, nor 3b display effective killing of this solid tumor cell line
- toxicity toward PBMCs compared to panobinostat ([2]; 24 hours treatment): superior toxicity (less PBMC killing) than panobinostat
- upregulation of Acetylated Histones H3 and H4 (AcHH3/AcHH4) ([3]; 100 nM, 24 hours): higher upregulation of Acetylated Histones H3 and H4 (AcHH3/AcHH4) than vorinostat and entinostat
- AcHH3 and AcHH4 at varied doses [3]: dose-dependent increase in AcHH3 and AcHH4
- glucuronidation in human liver microsomes with UDP Glucuronic acid [4]: not readily glucuronidated
- killing of HeLa cells [5]: Neither 1l, 2d, nor 3b display effective killing of this solid tumor cell line

SMILES: CCCCCCNNC(=O)c1ccc(CNC(=O)/C=C/c2ccccc2)cc1 [3e, N-(4-(2-hexylhydrazine-1-carbonyl)benzyl)cinnamamide]
- IC50 [7]: 1.72 ± 0.139 µM

SMILES: CCCCCNNC(=O)c1ccc(CNC(=O)/C=C/c2ccccc2)cc1 [3d, N-(4-(2-pentylhydrazine-1-carbonyl)benzyl)cinnamide]
- IC50 [7]: 0.691 ± 0.0547 µM

SMILES: O=C(NCc1ccc(C(=O)NNCC2CC2)cc1)c1ccccc1 [2g, N-(4-(2-(cyclopropylmethyl)hydrazine-1-carbonyl)benzyl)benzamide]
- IC50 [7]: 1.62 ± 0.196 µM

SMILES: CCCCNNC(=O)c1cccc2ccccc12 [1j, N’-butyl-1-napthohydrazide]
- IC50 [7]: > 10 µM

SMILES: CCCCNNC(=O)CCc1ccccc1 [1h, N’-butyl-3-phenylpropanehydrazide]
- IC50 [7]: > 10 µM

SMILES: O=C(CCCCCCC(=O)Nc1ccccc1)NO [vorinostat, reference compound]
- mode of inhibition, HDAC3 (Lineweaver-Burke plot) [10]: competitive inhibition
- glucuronidation in human liver microsomes with UDP Glucuronic acid [4]: presence of the o-glucuronidated metabolite
- mode of inhibition, HDAC1 (Lineweaver-Burke plot) [6]: competitive inhibition

SMILES: CCCCNNC(=O)c1ccc(Oc2ccccc2)cc1 [1c, N’-butyl-4-phenoxybenzohydrazide]
- IC50 [7]: 1.69 ± 0.298 µM

SMILES: CCCCNNC(=O)c1ccc(OC)cc1 [1a, N’-butyl-4-methoxybenzohydrazide]
- IC50 [7]: 0.727 ± 0.0108 µM

SMILES: CCCCCCCCCCNNC(=O)c1ccc(CNC(=O)c2ccccc2)cc1 [2k, N-(4-(2-decylhydrazine-1-carbonyl)benzyl)benzamide]
- IC50 [7]: > 10 µM

SMILES: CCCCNNC(=O)c1cccs1 [1f, N’-butylthiophene-2-carbohydrazide]
- IC50 [7]: 3.46 ± 0.669 µM

SMILES: CCCCNNC(=O)c1ccc(CNC(=O)c2ccccc2)cc1 [1l, N-(4-(2-butylhydrazine-1-carbonyl)benzyl)benzamide]
- killing of HEK293 cells [1]: Neither 11, 2d, nor 3b display effective killing of this solid tumor cell line
- upregulation of Acetylated Histones H3 and H4 (AcHH3/AcHH4) ([3]; 100 nM, 24 hours): higher upregulation of Acetylated Histones H3 and H4 (AcHH3/AcHH4) than vorinostat and entinostat
- AcHH3 and AcHH4 at varied doses [3]: dose-dependent increase in AcHH3 and AcHH4
- killing of HeLa cells [5]: Neither 1l, 2d, nor 3b display effective killing of this solid tumor cell line

SMILES: CCNNC(=O)c1ccc(CNC(=O)c2ccccc2)cc1 [2l, N-(4-(2-ethylhydrazine-1-carbonyl)benzyl)benzamide]
- IC50 [7]: 0.427 ± 0.111 µM

SMILES: CCCCNNC(=O)c1cc2ccccc2o1 [1b, N’-butylbenzofuran-2-carbohydrazide]
- IC50 [7]: 1.69 ± 0.0381 µM

SMILES: CCNNC(=O)c1ccc(CNC(=O)/C=C/c2ccccc2)cc1 [3a, N-(4-(2-ethylhydrazine-1-carbonyl)benzyl)cinnamide]
- IC50 [7]: 0.171 ± 0.0342 µM

SMILES: CCCCNNC(=O)/C=C/c1ccccc1 [1i, N’-butylcinnamohydrazide]
- IC50 [7]: 1.44 ± 0.0861 µM

SMILES: CCCCCCCNNC(=O)c1ccc(CNC(=O)c2ccccc2)cc1 [2h, N-(4-(2-heptylhydrazine-1-carbonyl)benzyl)benzamide]
- IC50 [7]: 2.16 ± 0.896 µM

SMILES: O=C(NCc1ccc(C(=O)NNCC2CCC2)cc1)c1ccccc1 [2m, N-(4-(2-(cyclobutylmethyl)hydrazine-1-carbonyl)benzyl)benzamide]
- IC50 [7]: 1.88 ± 0.212 µM

SMILES: CC(C)NNC(=O)c1ccc(CNC(=O)c2ccccc2)cc1 [2b, N-(4-(2-isopropylhydrazine-1-carbonyl)benzyl)benzamide]
- IC50 [7]: > 10 µM

SMILES: Cc1[nH]c2ccccc2c1CCNCc1ccc(/C=C/C(=O)NO)cc1 [Panobinostat, panobinostat, reference compound]
- concentration at which toxicity toward PBMCs is displayed ([2]; 24 hours treatment): 10 nM
- Acetylated Tubulin (AcTub) levels ([3]; 100 nM, 24 hours, marker of HDAC6 inhibition): the only inhibitor to raise Acetylated Tubulin (AcTub) levels at this concentration

SMILES: C/C=C/CNNC(=O)c1ccc(CNC(=O)c2ccccc2)cc1 [2a, (E)-N-(4-(2-(but-2-en-1-yl)hydrazine-1-carbonyl)benzyl)benzamide]
- IC50 [7]: > 10 µM

SMILES: CCCCNNC(=O)c1ccco1 [1g, N’-butylfuran-2-carbohydrazide]
- IC50 [7]: > 10 µM

SMILES: CC/C=N/NC(=O)c1ccc(CNC(=O)c2ccccc2)cc1 [2c, (E)-N-(4-(2-propylidenehydrazine-1-carbonyl)benzyl)benzamide]
- IC50 [7]: > 10 µM
- activity against MV4–11 cells ([8]; doses as high as 250 µM, negative control): no appreciable activity
- upregulation of Acetylated Histones H3 and H4 (AcHH3/AcHH4) ([3]; 100 nM, 24 hours): no appreciable ability to increase acetylation of histones H3 and H4

SMILES: O=C(NCc1ccc(C(=O)NNCCC(F)(F)F)cc1)c1ccccc1 [2f, N-(4-(2-(3,3,3-trifluoropropyl)hydrazine-1-carbonyl)benzyl)benzamide]
- IC50 [7]: 1.23 ± 0.137 µM

SMILES: CCCCNNC(=O)c1cccnc1 [1d, N’-butylnicotinohydrazide]
- IC50 [7]: 4.68 ± 0.909 µM

Reference: publication PMC5260863 (Journal of medicinal chemistry, 2016)
